From ChEMBL document CHEMBL3232922, “Discovery and SAR of 6-alkyl-2,4-diaminopyrimidines as histamine H₄ receptor antagonists” (J Med Chem, 2014)
The source made the active and inactive calls. The rule behind the calls is not given here.

How the values were obtained:
[1] = Clearance in beagle dog at 2 mg/kg, iv; format: ADME, organism-based, Canis lupus familiaris; parameters: dose 2 mg/kg, route intravenous; conditions: beagle, in vivo
[2] = Volume of distribution at steady state in beagle dog at 2 mg/kg, iv; format: ADME, organism-based, Canis lupus familiaris; parameters: dose 2 mg/kg, route intravenous; conditions: in vivo, read-out: Vdss
[3] = Half life in Balb/c mouse at 5 mg/kg, po; format: ADME, organism-based; parameters: dose 5 mg/kg, route oral; conditions: in vivo
[4] = Half life in Sprague-Dawley rat at 500 mg/kg, po; format: ADME, organism-based; parameters: dose 500 mg/kg, route oral; conditions: in vivo
[5] = Tmax in mouse brain at 5 mg/kg, po administered as single dose by LC-MS/MS analysis; format: ADME, organism-based; parameters: dose 5 mg/kg, route oral
Outline: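 Mice received one oral dose of 5 mg/kg. Brain, liver and kidneys were surgically removed from three mice per time point for up to 96 h after dosing. Tissue drug levels were measured by LC–MS/MS with a lower limit of quantitation of 1 ng/g. Tmax and t1/2 are reported as means.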

[6] = system: Mus musculus; assay: Antipruritic activity against histamine-induced scratching C57/bl6 mouse model assessed as inhibition of itching at 5 to 20 mg/kg, po administered 30 mins prior to histamine challenge measured over 20 mins; format: functional, organism-based
Outline: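 Mice (n = 6–8 per group) were dosed orally in 20% hydroxypropyl-β-cyclodextran 30 min before intradermal histamine (100 μg). Magnets were placed on the ear and the mice were put in containers above a solenoid. Scratch-specific signals were counted automatically over 20 min immediately after the histamine injection.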

[7] = molecular target: Histamine H3 receptor (Homo sapiens, UniProt Q9Y5N1); assay: Displacement of [3H]N-alpha-methylhistamine from human recombinant histamine H3 receptor expressed in SK-N-MC cells after 45 mins by competition binding analysis; format: cell-based
Sequence of Histamine H3 receptor (Q9Y5N1 whole entry): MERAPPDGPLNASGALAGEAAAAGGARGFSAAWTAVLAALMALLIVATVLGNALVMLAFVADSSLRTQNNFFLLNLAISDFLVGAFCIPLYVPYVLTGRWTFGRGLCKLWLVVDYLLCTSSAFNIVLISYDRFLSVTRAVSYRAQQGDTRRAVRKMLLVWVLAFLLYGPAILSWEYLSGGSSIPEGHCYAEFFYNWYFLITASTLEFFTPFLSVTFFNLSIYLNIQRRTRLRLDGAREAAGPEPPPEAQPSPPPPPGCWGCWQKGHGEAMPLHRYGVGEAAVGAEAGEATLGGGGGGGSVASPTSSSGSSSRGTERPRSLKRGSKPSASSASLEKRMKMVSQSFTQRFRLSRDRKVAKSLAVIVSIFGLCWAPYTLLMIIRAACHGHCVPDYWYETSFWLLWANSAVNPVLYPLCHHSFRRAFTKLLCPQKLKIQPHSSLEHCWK

[8] = AUC in rat at 2 mg/kg, iv; format: ADME, organism-based; parameters: dose 2 mg/kg, route intravenous; conditions: plasma
[9] = Volume of distribution at steady state in rat at 2 mg/kg, iv; format: ADME, organism-based; parameters: dose 2 mg/kg, route intravenous; conditions: in vivo, read-out: Vdss
[10] = system: Salmonella typhimurium; assay: Genotoxicity in Salmonella typhimurium by Ames test; format: toxicity, organism-based; conditions: salmonella enterica subsp. enterica serovar typhimurium
[11] = Tmax in Balb/c mouse at 20 mg/kg, po; format: ADME, organism-based; parameters: dose 20 mg/kg, route oral; conditions: in vivo

With `CC(C)c1cc(N2CC[C@@H](N)C2)nc(N)n1` [JNJ-39758979] as the compound, how does the clearance [1] read?
The clearance was 23.3 mL/min/kg.

And the Vd [2]?
The Vd was 19.9 L/kg.

What about the half-life [3] of the same compound?
The half-life was 6.8 h.

And the half-life [4]?
The half-life was 12 h.

And the Tmax [5]?
The Tmax was 6 h.

And the inhibition [6]?
Its inhibition is “Active”.

What about the Ki [7] of the same compound?
Its Ki is 1.04 µM.

What about the AUC [8] of the same compound?
Its AUC is 1.4 µM·h.

What about the Vd [9] of the same compound?
The Vd was 19.9 L/kg.

And the Activity [10]?
Its Activity is “Non-toxic”.

And the Tmax [11]?
Its Tmax is 0.5 h.
